SENP8 block-1: inhibitors of human SENP8 protease; Q96LD8; recombinant SENP8, Nedd8 substrate fluorescence; inhibition, % at 20 µM; 360,000 tested, 0.64% active; AID 602440; in the data active means inhibition mostly above about 40%, no sharp cut-off; inactive means mostly below about 27%
Target sequence (Q96LD8 whole entry, looked up): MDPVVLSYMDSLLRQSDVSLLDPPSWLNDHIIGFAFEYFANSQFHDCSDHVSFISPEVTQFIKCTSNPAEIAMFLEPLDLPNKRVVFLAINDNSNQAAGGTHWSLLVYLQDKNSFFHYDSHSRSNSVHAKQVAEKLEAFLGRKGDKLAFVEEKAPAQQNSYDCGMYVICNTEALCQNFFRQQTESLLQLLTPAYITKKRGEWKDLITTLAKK
SENP8 block-2: blocks the human protease SENP8 | Q96LD8 | purified SENP8, Z-RLRGG-aminoluciferin cleavage, luminescence | inhibition, % at 10 µM | 330,000 tested, 1.2% active; in the data active means inhibition above about 50%
SENP1 FRET inh: inhibitors of human SENP1 SUMO protease catalytic domain. AID 624204. inhibition, % at 10 µM. recombinant SENP1 catalytic domain, CyPet-SUMO1-YPet FRET cleavage. Q9P0U3. 360,000 tested, 0.21% active;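 active means inhibition at least 30% at 10 µM, raw YFP signal under a set limit, fluorescence ratio 0.5 to 1.5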;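 further: 0% = enzyme with DMSO and 100% = no enzyme wells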
Target sequence (Q9P0U3 419-644 limits assumed): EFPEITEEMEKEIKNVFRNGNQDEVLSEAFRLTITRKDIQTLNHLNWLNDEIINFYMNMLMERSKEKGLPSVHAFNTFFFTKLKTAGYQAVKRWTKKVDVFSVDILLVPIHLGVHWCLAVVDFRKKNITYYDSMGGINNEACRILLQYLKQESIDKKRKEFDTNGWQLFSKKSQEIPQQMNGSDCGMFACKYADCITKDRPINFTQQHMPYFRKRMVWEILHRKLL
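Test system: human SENP1 catalytic domain; medium: Tris pH 8 buffer plus EDTA, NaCl, BME, BSA, NP40, catalase; incubation: 50 min reaction at room temperature; technique: FRET, CFP and YFP emission; controls: no-enzyme low control and enzyme-plus-DMSO high control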
SENP6 inh: SENP6 protease inhibition; Recombinant SENP6 catalytic domain, aminoluciferin luminescence; Q9GZR1; 330,000 tested, 1.8% active; inhibition, % at 10 µM; AID 2599;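 active means inhibition above about 50% at the single tested dose, limit read from the data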;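 further: plate controls were DMSO wells with enzyme for no effect and DMSO wells lacking enzyme for full effect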
SENP7 inh: blocks the human protease SENP7; inhibition, % at 5 µM; Q9BQF6; recombinant SENP7, Z-RLRGG-aminoluciferin luminescence, 40 min; 330,000 tested, 1.5% active; AID 434973;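 active means inhibition above about 50% at the single test dose, limit read from the data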;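 further: plate controls were DMSO with enzyme for no effect and no enzyme buffer wells for full effect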
HSP90 refold inh: HSP90 refolding inhibition in rabbit reticulocyte lysate; luciferase refolding luminescence, 3 h; inhibition, % at 5.6 µM; 290,000 tested, 0.91% active;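 active means inhibition above the screen-wide mean plus 3 SD, computed separately per campaign, cut at about 16% in these data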;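 further: 0% = DMSO wells and 100% = 60 µM geldanamycin wells; inhibitors lower the luminescence because luciferase stays unfolded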
SENP8 confirm: confirmation of human SENP8 protease inhibitors. shares compounds with SENP7 inh. Recombinant SENP8, Z-RLRGG-aminoluciferin luminescence, 60 min. inhibition, % at 12.5 µM. 6,200 tested, 40% active. AID 488912;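 active means mean inhibition across replicates above about 50%, limit read from the data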
SENP6 conf: human SENP6 inhibition, confirmed. shares compounds with SENP7 inh. recombinant SENP6, Z-RLRGG-aminoluciferin luminescence. inhibition, % at 12.5 µM. 6,200 tested, 58% active. AID 488915
SENP7 conf: human SENP7 inhibition, confirmed | shares compounds with SENP7 inh | recombinant SENP7, Z-RLRGG-aminoluciferin luminescence, 40 min | inhibition, % at 12.5 µM | 6,200 tested, 69% active | AID 488917
Casp3 select: caspase-3 inhibition (SENP selectivity assay); shares compounds with SENP7 inh; purified caspase-3, Z-DEVD-aminoluciferin luminescence, 60 min; inhibition, % at 12.5 µM; 6,200 tested, 60% active; AID 488918;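 active means mean inhibition above about 50%, limit read from the data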;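 further: plate controls were enzyme with DMSO for no effect and wells without caspase-3 for full effect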
Target sequence (P42574 28-227 limits assumed): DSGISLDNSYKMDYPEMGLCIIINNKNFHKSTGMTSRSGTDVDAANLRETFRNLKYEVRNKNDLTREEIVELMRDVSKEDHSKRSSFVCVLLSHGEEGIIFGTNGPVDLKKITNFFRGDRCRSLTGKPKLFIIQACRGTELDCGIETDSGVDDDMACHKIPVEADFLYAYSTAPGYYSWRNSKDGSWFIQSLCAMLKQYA
Luc interf: counter-screen for SENP inhibitors: luminescence interference. shares compounds with SENP7 inh. Pre-incubated SENP8/Z-RLRGG-aminoluciferin, luciferase luminescence interference. inhibition, % at 12.5 µM. 6,200 tested, 39% active;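 active means mean inhibition above about 50% when retested at one dose, limit read from the data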;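 further: plate controls were DMSO wells with completed reaction for no effect and substrate without enzyme for full effect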
* marks the source's active call; other numbers are inactive results; i = inactive; . = no result shown. Most compounds without a hit are left out; they make up all but 2.9% or so of the library.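 How the source made its calls, unless noted: active means mean inhibition above about 50% in the one-dose retest (limit read from the data); inactive means the rest.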

SMILES	SENP8 block-1	SENP8 block-2	SENP1 FRET inh	SENP6 inh	SENP7 inh	HSP90 refold inh	SENP8 confirm	SENP6 conf	SENP7 conf	Casp3 select	Luc interf
Cc1cc(N(C)C)ccc1N=Nc1ccc2ncccc2c1	24	92*	8	92*	96*	3	90*	96*	49	43	56*
CCOC(=O)C1=C(C)NC(C)=C(C(=O)OCC)C1C(=O)OCC(=O)NCc1ccccc1OC	i	5	-11	9	3	.	.	.	.	.	.
O=C(Nc1ccc(C2=CN(Cc3ccccc3)CCC2=O)cc1)OCc1ccccc1	8	2	0	0	3	.	.	.	.	.	.
Nc1nccc(-c2cc(-c3ccc(Cl)cc3Cl)no2)n1	-208	92*	-2	95*	95*	0	80*	87*	91*	76*	42
CC(C)(C)c1cc[n+](C2=C([O-])c3ccccc3C(=O)/C2=N\S(=O)(=O)c2ccccc2)cc1	48*	42	3	66*	15	16*	41	72*	43	7	1
Cc1ccsc1C(=O)Nc1ccc2c(c1)OCCO2	-4	85*	1	86*	92*	15	90*	90*	99*	95*	91*
COCC(CN1CCN(C2=NS(=O)(=O)c3ccccc32)CC1)OC(=O)c1ccc(OC)cc1 (stereo not drawn)	-2	-2	7	-4	1	-1	.	.	.	.	.
Cc1cccc(NC(=S)NNC(=O)c2csc(C(C)C)c2)c1	20	50	2	77*	87*	0	9	11	12	8	18
Nc1nn(-c2ccccc2)c(N)c1N=Nc1ccc2c(c1)OCO2	40	9	-4	62*	29	1	40	41	76*	45	61*
N/C(=N\OC(=O)c1ccc(OCC(F)(F)F)nc1)c1ccc(Cl)cc1	2	-32	2	-17	27	2	.	.	.	.	.
COc1ccc(NC(=O)c2cnn(-c3ccccc3)c2C)cc1	10	80*	0	90*	90*	10	-8	82*	97*	92*	56*
Cc1cc(=O)[nH]c(N/N=C/c2cc(C)n(-c3ccccc3)c2C)n1	-263	36	-1	66*	13	9	66*	64*	87*	76*	16
NC1CCN(c2c(F)cc3c(=O)c(C(=O)O)cn(C4CC4)c3c2Cl)C1 (stereo not drawn)	-18	-5	1	-9	67*	3	-3	4	-5	-2	-6
CCOC(=O)c1c(C)[nH]c(C(=O)COC(=O)c2ccc([N+](=O)[O-])o2)c1C	27	-1	1	18	3	.	.	.	.	.	.
O=c1[nH]c(N/N=C/c2ccc(O)cc2)nc2ccccc12	-336	60*	-128	75*	51*	1	44	62*	86*	81*	71*
CC(C)CN1CCC1(C)C(=O)Nc1cc(-c2ccccc2)nn1C (stereo not drawn)	-8	.	3	.	.	.	.	.	.	.	.
Cc1cccc(NC(=O)COc2ccc3c(c2)CCC3)n1	12	29	0	61*	51*	.	56*	56*	84*	60*	46
O=C(Nc1ccc2[nH]ncc2c1)c1cccc(F)c1	15	-14	2	0	1	0	.	.	.	.	.
C/C(=N/NC(=O)c1ccc(C(C)(C)C)cc1)c1ccccn1	2	1	1	5	16	.	.	.	.	.	.
CCOC(=O)C1CCN(C(=O)c2ccc(C)o2)CC1	11	5	5	0	0	.	.	.	.	.	.
O=C(CN1CCN(c2ccc(F)cc2)CC1)N1N=CCC1c1ccccc1 (stereo not drawn)	14	-5	3	-10	7	3	.	.	.	.	.
N#Cc1cnn2cc(-c3ncc(C(F)(F)F)cc3Cl)cnc12	-122	0	-2	-6	4	-1	.	.	.	.	.
CN(CCO)c1nc(N)c2c(N)nc3c(c2c1C#N)CC(=O)N3Cc1cccs1	-386	-3	-37	74*	32	3	-23	-15	-11	-11	-6
COc1ccc(CN2C(=O)Cc3c2nc(N)c2c(N)nc(N4CCOCC4)c(C#N)c32)cc1	-446	30	-58	66*	27	15	-6	-1	-10	1	1
O=C(C=C(C(=O)c1ccccc1)c1ccccc1)c1ccccc1	17	.	3	.	.	.	.	.	.	.	.
SMILES	SENP8 block-1	SENP8 block-2	SENP1 FRET inh	SENP6 inh	SENP7 inh	HSP90 refold inh	SENP8 confirm	SENP6 conf	SENP7 conf	Casp3 select	Luc interf
COc1ccc(/C=C2\SC(=S)N(CCC(=O)Nc3cccc(C(=O)O)c3)C2=O)cc1	25	53*	-23	62*	6	-5	35	33	21	21	15
CCCSc1ccc([C@@H]2[C@@H]3C(=O)N(C)C(=O)[C@@H]3[C@]3(C(=O)OC)CCCN23)cc1OC	i	-5	-4	-6	-6	.	.	.	.	.	.
CC(C)(C)c1nnc(NS(=O)(=O)c2cc(Cl)ccc2Cl)s1	6	5	-23	-3	-6	-1	.	.	.	.	.
CN(CC(=O)Nc1cccc(F)c1)C(=O)c1ccc(S(=O)(=O)N2CCCC2)cc1	11	-12	0	-8	-10	.	.	.	.	.	.
O=C(NCCN1CCOCC1)c1cc([N+](=O)[O-])ccc1Cl	16	-11	-3	-8	0	-4	.	.	.	.	.
COc1ccc2ccccc2c1/C=N/Nc1cccc(C(=O)O)c1	-64	8	-73	0	6	12	.	.	.	.	.
Cc1ccc(C(=O)Nc2sc3c(c2C(=O)O)CCCCC3)o1	-423	97*	-2	-15	91*	12	98*	100*	103*	98*	97*
CC(=O)N1c2ccccc2N=C(c2ccc(C(F)(F)F)cc2)C1C(=O)NC1CCCC1 (stereo not drawn)	-103	.	2	.	.	.	.	.	.	.	.
COc1cc(OC)cc(C(=O)Nc2ccc3c(c2)CCCN3C(=O)c2cccs2)c1	16	-8	0	24	6	0	.	.	.	.	.
CCCCOCCCNC(=O)CN1C(=O)c2ccccc2C1=O	12	4	1	-27	88*	3	-1	0	-1	-1	-4
c1ccc2c(-c3cncc4ccccc34)cncc2c1	-94	3	0	-23	6	.	.	.	.	.	.
CSc1cccc(NC(=O)c2cnccn2)c1	17	-5	3	-13	-4	0	.	.	.	.	.
COC(=O)C(OC(=O)c1ccccc1)C(C)Br (stereo not drawn)	17	-2	1	-8	9	.	.	.	.	.	.
Cc1cc(NS(=O)(=O)c2ccc(NC(=O)Nc3cccc(Cl)c3)cc2)no1	19	72*	0	84*	69*	1	10	81*	93*	67*	59*

High-throughput results from PubChem.
